# According to ChEMBL document CHEMBL1268956, “3-Urea-1-(phenylmethyl)-pyridones as novel, potent, and selective EP3 receptor antagonists” (Bioorg Med Chem Lett, 2010):
# Biological target: Cytochrome P450 2C9 (Homo sapiens, UniProt P11712)
# Assay: Inhibition of CYP2C9
# Type: ADME
# Settings: not given
# Sequence of Cytochrome P450 2C9 (P11712 whole entry): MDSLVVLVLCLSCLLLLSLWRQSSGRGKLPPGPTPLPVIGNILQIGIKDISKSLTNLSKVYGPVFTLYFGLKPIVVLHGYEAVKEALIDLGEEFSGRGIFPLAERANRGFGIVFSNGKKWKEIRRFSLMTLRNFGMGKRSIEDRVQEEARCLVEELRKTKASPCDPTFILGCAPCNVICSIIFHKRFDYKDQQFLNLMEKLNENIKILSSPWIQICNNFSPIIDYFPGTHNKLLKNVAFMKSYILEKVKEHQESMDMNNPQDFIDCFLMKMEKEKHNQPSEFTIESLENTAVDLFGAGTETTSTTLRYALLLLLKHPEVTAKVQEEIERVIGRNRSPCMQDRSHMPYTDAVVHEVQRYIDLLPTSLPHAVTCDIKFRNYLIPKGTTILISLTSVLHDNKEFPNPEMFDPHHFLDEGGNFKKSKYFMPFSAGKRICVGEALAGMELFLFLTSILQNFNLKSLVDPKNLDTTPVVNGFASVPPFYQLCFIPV
row,IC50 [nM],Compound
1,3700,COc1cccc(NC(=O)Nc2cccn(Cc3c(F)cccc3Cl)c2=O)c1

# Biological target: Cytochrome P450 2D6 (Homo sapiens, UniProt P10635)
# Assay: Inhibition of CYP2D6
# Type: ADME
# Settings: not given
# Sequence of Cytochrome P450 2D6 (P10635 whole entry): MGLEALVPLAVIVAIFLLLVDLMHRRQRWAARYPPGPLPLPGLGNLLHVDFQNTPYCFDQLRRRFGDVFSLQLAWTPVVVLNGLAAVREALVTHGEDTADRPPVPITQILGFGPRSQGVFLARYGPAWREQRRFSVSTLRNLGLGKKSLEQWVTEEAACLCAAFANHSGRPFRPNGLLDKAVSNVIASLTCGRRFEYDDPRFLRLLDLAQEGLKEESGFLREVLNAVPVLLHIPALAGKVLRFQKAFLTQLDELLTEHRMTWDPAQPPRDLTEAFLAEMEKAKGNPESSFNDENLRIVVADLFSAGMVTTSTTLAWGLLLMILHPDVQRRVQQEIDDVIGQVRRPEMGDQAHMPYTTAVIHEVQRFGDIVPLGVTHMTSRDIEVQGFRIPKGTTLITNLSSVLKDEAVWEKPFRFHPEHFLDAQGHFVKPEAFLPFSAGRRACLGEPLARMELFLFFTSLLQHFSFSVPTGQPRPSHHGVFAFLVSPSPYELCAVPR
row,IC50 [nM],Compound
1,> 25000,COc1cccc(NC(=O)Nc2cccn(Cc3c(F)cccc3Cl)c2=O)c1

# Biological target: Cytochrome P450 3A4 (Homo sapiens, UniProt P08684)
# Assay: Inhibition of CYP3A4
# Type: ADME
# Settings: not given
# Sequence of Cytochrome P450 3A4 (P08684 whole entry): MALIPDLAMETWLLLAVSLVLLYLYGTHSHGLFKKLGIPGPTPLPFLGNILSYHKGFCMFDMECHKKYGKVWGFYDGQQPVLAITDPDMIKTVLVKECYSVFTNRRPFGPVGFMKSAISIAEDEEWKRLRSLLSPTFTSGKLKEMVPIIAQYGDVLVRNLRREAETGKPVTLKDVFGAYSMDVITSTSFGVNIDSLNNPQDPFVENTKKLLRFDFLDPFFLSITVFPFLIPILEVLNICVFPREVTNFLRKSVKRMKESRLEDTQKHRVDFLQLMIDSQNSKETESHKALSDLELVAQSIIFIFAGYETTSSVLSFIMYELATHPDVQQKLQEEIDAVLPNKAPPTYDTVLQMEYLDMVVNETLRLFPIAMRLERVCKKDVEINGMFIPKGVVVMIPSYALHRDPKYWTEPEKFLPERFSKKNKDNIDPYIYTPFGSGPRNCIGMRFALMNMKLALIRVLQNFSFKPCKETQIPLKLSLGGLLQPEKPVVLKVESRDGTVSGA
row,IC50 [nM],Compound
1,> 25000,COc1cccc(NC(=O)Nc2cccn(Cc3c(F)cccc3Cl)c2=O)c1

# System: not listed separately
# Assay: Permeability across artificial membrane
# Type: ADME
# Settings: PAMPA; read-out: permeability
row,Papp [×10⁻⁶ cm/s],Compound
1,55,COc1cccc(NC(=O)Nc2cccn(Cc3ccccc3Cl)c2=O)c1
2,22,COc1cccc(NC(=O)Nc2cccn(Cc3c(F)cccc3Cl)c2=O)c1

# System: not listed separately
# Assay: Clearance in rat blood at 1.2 mg/kg, iv and 2 mg/kg, po
# Type: ADME, organism-based
# Settings: not given
# Outline: (§1)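 Rats dosed at 1.2 mg/kg iv and 2.0 mg/kg po. Blood clearance, half-life, steady-state volume of distribution and oral bioavailability derived from the iv and po arms.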
row,clearance [mL/min/kg],Compound
1,24,COc1cccc(NC(=O)Nc2cccn(Cc3ccccc3Cl)c2=O)c1

# System: not listed separately
# Assay: Half life in rat blood at 1.2 mg/kg, iv and 2 mg/kg, po
# Type: ADME, organism-based
# Settings: not given
# Outline: as §1
row,half-life [h],Compound
1,1.3,COc1cccc(NC(=O)Nc2cccn(Cc3ccccc3Cl)c2=O)c1

# System: not listed separately
# Assay: Volume of distribution at steady state in rat blood at 1.2 mg/kg, iv and 2 mg/kg, po
# Type: ADME, organism-based
# Settings: read-out: Vdss
# Outline: as §1
row,Vd [L/kg],Compound
1,3.4,COc1cccc(NC(=O)Nc2cccn(Cc3ccccc3Cl)c2=O)c1

# System: not listed separately
# Assay: Oral bioavailability in rat blood at 1.2 mg/kg, iv and 2 mg/kg, po
# Type: ADME, organism-based
# Settings: not given
# Outline: as §1
row,bioavailability [%],Compound
1,27,COc1cccc(NC(=O)Nc2cccn(Cc3ccccc3Cl)c2=O)c1

# Biological target: T1, Prostaglandin E2 receptor EP3 subtype (Homo sapiens, UniProt P43115)
# T1 sequence (P43115 whole entry): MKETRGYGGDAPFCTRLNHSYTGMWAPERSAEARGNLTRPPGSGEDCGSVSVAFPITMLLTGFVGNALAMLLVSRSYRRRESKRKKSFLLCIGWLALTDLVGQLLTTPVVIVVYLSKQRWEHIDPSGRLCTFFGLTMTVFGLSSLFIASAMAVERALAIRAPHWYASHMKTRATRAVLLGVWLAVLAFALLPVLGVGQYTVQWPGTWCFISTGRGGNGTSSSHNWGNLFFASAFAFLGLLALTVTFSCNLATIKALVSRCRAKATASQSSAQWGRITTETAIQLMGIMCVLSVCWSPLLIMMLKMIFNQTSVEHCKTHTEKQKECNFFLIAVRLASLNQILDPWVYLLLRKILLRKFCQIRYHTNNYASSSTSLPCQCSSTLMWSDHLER
# Assay: Antagonist activity at human EP3 receptor expressed in human U2OS cells assessed as inhibition of PGE2-induced intracellular calcium mobilization by FLIPR assay
# Type: functional, cell-based
# Settings: not given
row,Compound,Ki [nM]
1,COc1ccc(NC(=O)Nc2cccn(Cc3ccccc3Cl)c2=O)cc1,> 25100
2,O=C(Nc1cccc(Cc2ccccc2)c1)Nc1cccn(Cc2ccccc2Cl)c1=O,> 25100
3,O=C(O)Cc1cccc(NC(=O)Nc2cccn(Cc3ccccc3Cl)c2=O)c1,> 25100
4,COC(=O)Cc1cccc(NC(=O)Nc2cccn(Cc3ccccc3Cl)c2=O)c1,> 25100
5,COc1cccc(NC(=O)Nc2cccn(Cc3ccccc3)c2=O)c1,1000
6,CC(=O)c1cccc(NC(=O)Nc2cccn(Cc3ccccc3Cl)c2=O)c1,> 25100
7,O=C(Nc1ccc(Cl)cc1)Nc1cccn(Cc2ccccc2Cl)c1=O,> 25100
8,Cc1ccc(NC(=O)Nc2cccn(Cc3ccccc3Cl)c2=O)cc1,3160
9,CCc1ccc(NC(=O)Nc2cccn(Cc3ccccc3Cl)c2=O)cc1,> 25100
10,COc1cccc(NC(=O)Nc2cccn(Cc3ccccc3C)c2=O)c1,2510
11,COc1cccc(NC(=O)Nc2cccn(Cc3cccc(F)c3)c2=O)c1,1000
12,O=C(Nc1ccc(C(F)(F)F)cc1)Nc1cccn(Cc2ccccc2Cl)c1=O,> 25100
13,COc1cccc(NC(=O)Nc2cccn(Cc3cccc(C)c3)c2=O)c1,1260
14,COc1cccc(N(C)C(=O)Nc2cccn(Cc3ccccc3Cl)c2=O)c1,> 25100
15,COc1cccc(C(=O)Nc2cccn(Cc3ccccc3Cl)c2=O)c1,> 25100
16,COc1cccc(Cn2cccc(NC(=O)Nc3cccc(OC)c3)c2=O)c1,2000

row,Compound,Ki [nM]
1,COc1cccc(NC(=O)Nc2cccn(Cc3ccc(F)cc3)c2=O)c1,1260
2,COc1cccc(CC(=O)Nc2cccn(Cc3ccccc3Cl)c2=O)c1,> 25100
3,CCc1cccc(NC(=O)Nc2c(C)ccn(Cc3ccccc3Cl)c2=O)c1,> 25100
4,COc1cccc(NC(=O)Nc2cccn(Cc3ccc(Cl)cc3)c2=O)c1,1000
5,COc1cccc(NC(=O)Nc2cccn(Cc3ccc(C)cc3)c2=O)c1,3160
6,COc1cccc(NC(=O)Nc2cc(C)cn(Cc3ccccc3Cl)c2=O)c1,1260
7,COc1ccc(Cn2cccc(NC(=O)Nc3cccc(OC)c3)c2=O)cc1,794
8,COc1cccc(NC(=O)Nc2ccc(C)n(Cc3ccccc3Cl)c2=O)c1,1260
9,COc1cccc(NC(=O)Nc2cccn(Cc3cc(F)ccc3Cl)c2=O)c1,794
10,O=C(Nc1ccccc1I)Nc1cccn(Cc2ccccc2Cl)c1=O,5010
11,Cc1ccccc1NC(=O)Nc1cccn(Cc2ccccc2Cl)c1=O,794
12,CCc1ccccc1NC(=O)Nc1cccn(Cc2ccccc2Cl)c1=O,3980
13,O=C(Nc1cccc(F)c1)Nc1cccn(Cc2ccccc2Cl)c1=O,1580
14,O=C(Nc1cccc(Cl)c1)Nc1cccn(Cc2ccccc2Cl)c1=O,1000
15,O=C(Nc1cccc(Br)c1)Nc1cccn(Cc2ccccc2Cl)c1=O,1000
16,N#Cc1cccc(NC(=O)Nc2cccn(Cc3ccccc3Cl)c2=O)c1,> 25100

# These reach a lower Ki. Values come first.
row,Ki [nM],Compound
1,631,COc1ccccc1NC(=O)Nc1cccn(Cc2ccccc2Cl)c1=O
2,501,COc1cccc(NC(=O)Nc2cccn(Cc3ccccc3F)c2=O)c1
3,501,CCc1cccc(NC(=O)Nc2cc(Cl)cn(Cc3ccccc3Cl)c2=O)c1
4,398,COc1cccc(NC(=O)Nc2cccn(Cc3cccc(Cl)c3)c2=O)c1
5,398,COc1cccc(NC(=O)Nc2cccn(Cc3ccc(F)cc3Cl)c2=O)c1
6,398,O=C(Nc1cccc(I)c1)Nc1cccn(Cc2ccccc2Cl)c1=O
7,316,COc1cccc(NC(=O)Nc2cccn(Cc3ccccc3Br)c2=O)c1
8,251,Cc1cccc(NC(=O)Nc2cccn(Cc3ccccc3Cl)c2=O)c1
9,200,CCc1cccc(NC(=O)Nc2cc(C)cn(Cc3ccccc3Cl)c2=O)c1
10,200,CCc1cccc(NC(=O)Nc2cccn(Cc3cccc(C(F)(F)F)c3)c2=O)c1
11,158,COc1cccc(NC(=O)Nc2cccn(Cc3ccccc3Cl)c2=O)c1
12,158,O=C(Nc1ccccc1F)Nc1cccn(Cc2ccccc2Cl)c1=O
13,126,CCc1cccc(NC(=O)Nc2ccc(C)n(Cc3ccccc3Cl)c2=O)c1
14,126,O=C(Nc1ccccc1Cl)Nc1cccn(Cc2ccccc2Cl)c1=O
15,126,CCc1cccc(NC(=O)Nc2cccn(Cc3ccc(F)cc3Cl)c2=O)c1
16,100,CCc1cccc(NC(=O)Nc2cccn(Cc3ccccc3F)c2=O)c1
17,63.1,CC(C)c1cccc(NC(=O)Nc2cccn(Cc3ccccc3Cl)c2=O)c1
18,25.1,COc1cccc(NC(=O)Nc2cccn(Cc3c(F)cccc3Cl)c2=O)c1
19,6.31,CCc1cccc(NC(=O)Nc2cccn(Cc3c(F)cccc3Cl)c2=O)c1

# Biological target: Cytochrome P450 2C19 (Homo sapiens, UniProt P33261)
# Assay: Inhibition of CYP2C19
# Type: ADME
# Settings: not given
# Sequence of Cytochrome P450 2C19 (P33261 whole entry): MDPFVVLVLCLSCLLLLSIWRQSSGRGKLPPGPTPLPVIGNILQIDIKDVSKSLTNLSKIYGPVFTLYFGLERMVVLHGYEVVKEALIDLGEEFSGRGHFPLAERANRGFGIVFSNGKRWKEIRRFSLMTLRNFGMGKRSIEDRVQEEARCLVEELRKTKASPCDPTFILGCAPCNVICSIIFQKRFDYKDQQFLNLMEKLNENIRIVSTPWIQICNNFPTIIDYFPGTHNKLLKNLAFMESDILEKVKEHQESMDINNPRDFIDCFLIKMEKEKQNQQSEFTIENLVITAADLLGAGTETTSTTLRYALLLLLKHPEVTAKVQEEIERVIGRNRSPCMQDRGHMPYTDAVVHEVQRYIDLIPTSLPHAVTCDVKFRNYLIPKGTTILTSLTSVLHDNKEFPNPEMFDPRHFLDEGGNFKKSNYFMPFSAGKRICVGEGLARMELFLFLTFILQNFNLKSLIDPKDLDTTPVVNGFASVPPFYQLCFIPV
row,IC50 [nM],Compound
1,4500,COc1cccc(NC(=O)Nc2cccn(Cc3c(F)cccc3Cl)c2=O)c1
